Assay results taken from ChEMBL document CHEMBL1143835, “Antipropionibacterial activity of BAL19403, a novel macrolide antibiotic” (2007).
Converted amounts (≈) assume the structure as drawn.

Experiments:
[1] = test system: Cutibacterium acnes; assay: Antibacterial activity against drug-resistant Propionibacterium acnes SW10 after 48 hrs by broth microdilution method; type: functional
How it was run: (§1)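 Broth microdilution MIC in Wilkins-Chalgren broth without lysed horse blood, following CLSI anaerobe guidelines. Plates were held in anaerobic jars with atmosphere generators (O2 <0.1% by 2.5 h, CO2 >15% by 24 h) at 35 to 37°C for 48 h. Growth was read with an illuminated plate reader and magnifying mirror.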

[2] = test system: Cutibacterium acnes; assay: Antibacterial activity against drug-resistant Propionibacterium acnes SW16 after 48 hrs by broth microdilution method; type: functional; how it was run: as §1
[3] = test system: Cutibacterium acnes; assay: Antibacterial activity against drug-resistant Propionibacterium acnes SW17 after 48 hrs by broth microdilution method; type: functional; how it was run: as §1
[4] = test system: Cutibacterium acnes; assay: Antibacterial activity against drug-resistant Propionibacterium acnes SW26 after 48 hrs by broth microdilution method; type: functional; how it was run: as §1
[5] = test system: Cutibacterium acnes; assay: Antibacterial activity against drug-resistant Propionibacterium acnes D-04/97 after 48 hrs by broth microdilution method; type: functional; how it was run: as §1
[6] = test system: Cutibacterium acnes; assay: Antibacterial activity against drug-resistant Propionibacterium acnes OK8/97 after 48 hrs by broth microdilution method; type: functional; how it was run: as §1
[7] = test system: Cutibacterium acnes; assay: Antibacterial activity against drug-resistant Propionibacterium acnes EG7NS after 48 hrs by broth microdilution method; type: functional; how it was run: as §1
[8] = test system: Cutibacterium acnes; assay: Antibacterial activity against drug-resistant Propionibacterium acnes EG13NS after 48 hrs by broth microdilution method; type: functional; how it was run: as §1
[9] = test system: Propionibacterium granulosum; assay: Antibacterial activity against drug-resistant Propionibacterium granulosum NCTC-11865 after 48 hrs by broth microdilution method; type: functional; conditions: Cutibacterium granulosum, NCTC-11865, 48 h; how it was run: as §1
[10] = test system: Cutibacterium acnes; assay: Antibacterial activity against drug-resistant Propionibacterium acnes SW11 after 48 hrs by broth microdilution method; type: functional; how it was run: as §1
[11] = test system: Cutibacterium acnes; assay: Antibacterial activity against drug-resistant Propionibacterium acnes EG3NS after 48 hrs by broth microdilution method; type: functional; how it was run: as §1
[12] = test system: Cutibacterium acnes; assay: Antibacterial activity against drug-resistant Propionibacterium acnes SW3CD after 48 hrs by broth microdilution method; type: functional; how it was run: as §1
[13] = test system: Cutibacterium acnes; assay: Antibacterial activity against drug-resistant Propionibacterium acnes P95 after 48 hrs by broth microdilution method; type: functional; how it was run: as §1
[14] = test system: Cutibacterium acnes; assay: Antibacterial activity against drug-resistant Propionibacterium acnes FG7E after 48 hrs by broth microdilution method; type: functional; how it was run: as §1
[15] = test system: Cutibacterium acnes; assay: Antibacterial activity against drug-resistant Propionibacterium acnes GE4E after 48 hrs by broth microdilution method; type: functional; how it was run: as §1
[16] = test system: Cutibacterium acnes; assay: Antibacterial activity against drug-resistant Propionibacterium acnes SP64E after 48 hrs by broth microdilution method; type: functional; how it was run: as §1
[17] = test system: Cutibacterium acnes; assay: Antibacterial activity against drug-resistant Propionibacterium acnes SW101CDA after 48 hrs by broth microdilution method; type: functional; how it was run: as §1
[18] = test system: Cutibacterium acnes; assay: Antibacterial activity against drug-resistant Propionibacterium acnes P:413 after 48 hrs by broth microdilution method; type: functional; how it was run: as §1
[19] = test system: Cutibacterium acnes; assay: Antibacterial activity against drug-resistant Propionibacterium acnes P322:2 after 48 hrs by broth microdilution method; type: functional; how it was run: as §1
[20] = test system: Cutibacterium acnes; assay: Antibacterial activity against drug-resistant Propionibacterium acnes EG7NS after 72 hrs; type: functional
How it was run: (§2)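 MBC for P. acnes followed MIC assays by standard methodology. Samples were plated on Wilkins-Chalgren agar, incubated anaerobically in GENbox jars at 35 to 37°C, and examined for growth after 72 h.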

[21] = test system: Cutibacterium acnes; assay: Antibacterial activity against drug-resistant Propionibacterium acnes SW3CD after 72 hrs; type: functional; how it was run: as §2
[22] = test system: Cutibacterium acnes; assay: Antibacterial activity against drug-resistant Propionibacterium acnes P95 after 72 hrs; type: functional; how it was run: as §2
[23] = test system: Cutibacterium acnes; assay: Antibacterial activity against drug-resistant Propionibacterium acnes SW101T after 72 hrs; type: functional; how it was run: as §2
[24] = test system: Cutibacterium acnes; assay: Antibacterial activity against drug-resistant Propionibacterium acnes GE4E after 72 hrs; type: functional; how it was run: as §2
[25] = test system: Cutibacterium acnes; assay: MBC/MIC ratio of Propionibacterium acnes SW101T; type: functional
How it was run: (§3)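 MIC by CLSI broth microdilution in Wilkins-Chalgren broth in anaerobic jars (O2 <0.1%, CO2 >15%), read after 48 h at 35–37°C on an illuminated plate reader. For MBC, samples were plated onto Wilkins-Chalgren agar and incubated anaerobically for 72 h at 35–37°C before growth was scored.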

[26] = test system: Cutibacterium acnes; assay: MBC/MIC ratio of Propionibacterium acnes GE4E; type: functional; how it was run: as §3
[27] = test system: Corynebacterium jeikeium; assay: Antibacterial activity against Corynebacterium jeikeium after 48 hrs by broth microdilution method; type: functional
How it was run: (§4)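 Broth microdilution per CLSI in cation-adjusted Mueller-Hinton broth supplemented with 0.5% (vol/vol) Tween 80. Plates incubated at 35°C in ambient air for 44 to 48 h, then read visually. MICs in μg/ml; a geometric mean MIC was calculated across the corynebacterial strains.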

[28] = test system: Corynebacterium diphtheriae; assay: Antibacterial activity against Corynebacterium diphtheriae after 48 hrs by broth microdilution method; type: functional; how it was run: as §4
[29] = test system: Corynebacterium amycolatum; assay: Antibacterial activity against Corynebacterium amycolatum after 48 hrs by broth microdilution method; type: functional; how it was run: as §4
[30] = test system: Corynebacterium minutissimum; assay: Antibacterial activity against Corynebacterium minutissimum after 48 hrs by broth microdilution method; type: functional; how it was run: as §4
[31] = test system: Staphylococcus epidermidis; assay: Antibacterial activity against Staphylococcus epidermidis after 48 hrs by broth microdilution method; type: functional
[32] = test system: Staphylococcus aureus; assay: Antibacterial activity against methicillin-susceptible Staphylococcus aureus after 48 hrs by broth microdilution method; type: functional
[33] = Antibacterial activity against Streptococcus dysgalactiae subsp. dysgalactiae after 48 hrs by broth microdilution method; type: functional
[34] = test system: Streptococcus equi subsp. zooepidemicus; assay: Antibacterial activity against Streptococcus equi subsp. zooepidemicus after 48 hrs by broth microdilution method; type: functional
[35] = test system: Cutibacterium acnes; assay: Antibacterial activity against drug-resistant Propionibacterium acnes P401:5 after 48 hrs by broth microdilution method; type: functional; how it was run: as §1
[36] = test system: Cutibacterium acnes; assay: Antibacterial activity against drug-resistant Propionibacterium acnes P425:1 after 48 hrs by broth microdilution method; type: functional; how it was run: as §1
[37] = test system: Cutibacterium acnes; assay: Antibacterial activity against drug-resistant Propionibacterium acnes P429:1 (SC) after 48 hrs by broth microdilution method; type: functional; how it was run: as §1
[38] = test system: Cutibacterium acnes; assay: Antibacterial activity against drug-resistant Propionibacterium acnes P429:1 (BC) after 48 hrs by broth microdilution method; type: functional; how it was run: as §1
[39] = test system: Cutibacterium acnes; assay: Antibacterial activity against drug-resistant Propionibacterium acnes SW54EA after 48 hrs by broth microdilution method; type: functional; how it was run: as §1
[40] = test system: Cutibacterium acnes; assay: Antibacterial activity against drug-resistant Propionibacterium acnes SW101T after 48 hrs by broth microdilution method; type: functional; how it was run: as §1
[41] = test system: Cutibacterium acnes; assay: Antibacterial activity against drug-resistant Propionibacterium acnes GE46EB after 48 hrs by broth microdilution method; type: functional; how it was run: as §1
[42] = test system: Streptococcus pyogenes; assay: Antibacterial activity against Streptococcus pyogenes after 20 to 24 hrs by broth microdilution method
[43] = test system: Staphylococcus aureus; assay: Antibacterial activity against methicillin-resistant Staphylococcus aureus after 20 to 24 hrs by broth microdilution method
[44] = test system: Propionibacterium granulosum; assay: Antibacterial activity against drug-resistant Propionibacterium granulosum QK6/92 after 48 hrs by broth microdilution method
[45] = test system: Staphylococcus aureus; assay: Antibacterial activity against borderline oxacillin-resistant Staphylococcus aureus after 20 to 24 hrs by broth microdilution method

Q: With CC[C@H]1OC(=O)[C@H](C)[C@@H](O[C@H]2C[C@@](C)(OC)[C@@H](O)[C@H](C)O2)[C@H](C)[C@@H](O[C@@H]2O[C@H](C)C[C@H](N(C)C)[C@H]2O)[C@](C)(OC)C[C@@H](C)C(=O)[C@H](C)[C@H]2[C@H](SCCn3cnc4cccnc43)C(=O)O[C@@]21C as the compound, how does the MIC [1] read?
A: ≤ 0.06 µg/mL

Q: What about the MIC [2] of the same compound?
A: ≤ 0.06 µg/mL

Q: What about the MIC [3] of the same compound?
A: ≤ 0.06 µg/mL

Q: What about the MIC [4] of the same compound?
A: ≤ 0.06 µg/mL

Q: And the MIC [5]?
A: ≤ 0.06 µg/mL

Q: What about the MIC [6] of the same compound?
A: ≤ 0.06 µg/mL

Q: What about the MIC [7] of the same compound?
A: ≤ 0.06 µg/mL

Q: What about the MIC [8] of the same compound?
A: ≤ 0.06 µg/mL

Q: And the MIC [9]?
A: ≤ 0.06 µg/mL

Q: What about the MIC [10] of the same compound?
A: ≤ 0.06 µg/mL

Q: What about the MIC [11] of the same compound?
A: ≤ 0.06 µg/mL

Q: And the MIC [12]?
A: ≤ 0.06 µg/mL

Q: What about the MIC [13] of the same compound?
A: ≤ 0.06 µg/mL

Q: And the MIC [14]?
A: 0.5 µg/mL (≈ 0.527 µM)

Q: And the MIC [15]?
A: 128 µg/mL (≈ 135 µM)

Q: What about the MIC [16] of the same compound?
A: ≥ 256 µg/mL

Q: What about the MIC [17] of the same compound?
A: 64 µg/mL (≈ 67.4 µM)

Q: What about the MIC [18] of the same compound?
A: ≤ 0.06 µg/mL

Q: And the MIC [19]?
A: 0.25 µg/mL (≈ 0.263 µM)

Q: What about the MBC [20] of the same compound?
A: ≤ 0.06 µg/mL

Q: And the MBC [21]?
A: ≤ 0.06 µg/mL

Q: And the MBC [22]?
A: ≤ 0.06 µg/mL

Q: And the MBC [23]?
A: > 32 µg/mL

Q: What about the MBC [24] of the same compound?
A: ≥ 256 µg/mL

Q: What about the Ratio [25] of the same compound?
A: >8

Q: What about the Ratio [26] of the same compound?
A: >=2

Q: What about the MIC [27] of the same compound?
A: 0.88 µg/mL (≈ 0.927 µM)

Q: And the MIC [28]?
A: 0.88 µg/mL (≈ 0.927 µM)

Q: What about the MIC [29] of the same compound?
A: 0.88 µg/mL (≈ 0.927 µM)

Q: What about the MIC [30] of the same compound?
A: 0.88 µg/mL (≈ 0.927 µM)

Q: What about the MIC [31] of the same compound?
A: 4.24 µg/mL (≈ 4.47 µM)

Q: And the MIC [32]?
A: 4.32 µg/mL (≈ 4.55 µM)

Q: And the MIC [33]?
A: 0.12 µg/mL (≈ 0.126 µM)

Q: And the MIC [34]?
A: 0.08 µg/mL (≈ 0.0843 µM)

Q: What about the MIC [35] of the same compound?
A: ≤ 0.06 µg/mL

Q: What about the MIC [36] of the same compound?
A: 4 µg/mL (≈ 4.21 µM)

Q: What about the MIC [37] of the same compound?
A: ≤ 0.06 µg/mL

Q: What about the MIC [38] of the same compound?
A: 0.5 µg/mL (≈ 0.527 µM)

Q: And the MIC [39]?
A: 0.5 µg/mL (≈ 0.527 µM)

Q: What about the MIC [40] of the same compound?
A: 4 µg/mL (≈ 4.21 µM)

Q: What about the MIC [41] of the same compound?
A: 256 µg/mL (≈ 270 µM)

Q: What about the MIC [42] of the same compound?
A: 0.19 µg/mL (≈ 0.2 µM)

Q: What about the MIC [43] of the same compound?
A: 4.32 µg/mL (≈ 4.55 µM)

Q: And the MIC [44]?
A: 0.125 µg/mL (≈ 0.132 µM)

Q: What about the MIC [45] of the same compound?
A: 4.32 µg/mL (≈ 4.55 µM)
